One block for each compound: values may come before it. The source made the active and inactive calls. The calls are words filed in the database; no cut-off is given here.
Columns and labels:
HeLa [1] = assay: Antiproliferative activity against human HeLa cells assessed as cell proliferation at 1 uM after 24 hrs by MTT assay relative to control; type: functional; conditions: read-out: Activity
Procedure, shortened: (§1)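 HeLa and HCT116/chr3 cells grown at 37 °C, 5% CO2 in D-MEM with 10% fetal calf serum (HCT116/chr3 medium plus 500 μg/mL G418). Seeded 1 × 10^3 cells/well, treated 24 h later for 24 h from 10 mM DMSO stock; 1% DMSO solvent control. Quadruplicate, repeated three times; given as % of control ± SD.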

[2] = Growth inhibition of HSMC; type: cell-based; conditions: Homo sapiens
Procedure, shortened: (§2)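 Human aortic smooth muscle, PtK2 kidney epithelial, rat A10 aortic smooth muscle and HUVEC lines grown as the supplier recommends, under 5% CO2.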

Bos taurus = species: Bos taurus; assay: Inhibition of [3H]colchicine binding to bovine tubulin at 5 uM after 10 mins by DEAE-cellulose filter method
HCT-116 [3] = assay: Antiproliferative activity against human HCT116 cells expressing mismatch repair gene MLH1 complemented with chromosome 3 assessed as cell proliferation at 1 uM after 24 hrs by MTT assay relative to control; type: functional; conditions: HCT-116, 24 h, read-out: Activity; procedure, shortened: as §1
MCF7 [4] = assay: Selectivity index, ratio of IC50 for rat A10 cells to IC50 for human MCF7 cells; type: functional
Procedure, shortened: (§3)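 Selectivity index: IC50 in the named nontransformed line divided by IC50 in MCF-7 cells.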

M14 [5] = assay: Cytotoxicity against human M14 cells after 48 hrs by MTT assay; type: functional, cell-based
Procedure, shortened: (§4)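 MTT assay. Seeded 10^5 cells/well, compound added after 24 h at 10, 30, 50, 100, 150, 200 nM for 24 or 48 h. MTT 1 mg/mL, 2 h at 37 °C in dark, formazan dissolved in DMSO, read at 550 nm. Triplicate; 0.5% DMSO control.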

MCF7 [6] = assay: Growth inhibition of human MCF7 cells after 48 hrs by sulforhodamine B assay; type: functional, cell-based; conditions: MCF7, 48 h
[7] = Growth inhibition of mouse J774.1 cells at 300 nM after 48 hrs by MTT assay relative to control; type: cell-based; conditions: read-out: GI
M14 [8] = assay: Cytotoxicity against human M14 cells at 10 to 200 nM by MTT assay; type: functional, cell-based; conditions: TDE = time-dependent effect; procedure, shortened: as §4
Saccharomyces cerevisiae [9] = assay: Toxicity in Saccharomyces cerevisiae assessed as growth inhibition at second dilution at 20 uM after 3 days; type: organism-based; conditions: in vivo, 72 h
Procedure, shortened: (§5)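 S. cerevisiae BY4741 grown at 28 °C in minimal SD medium with 2% glucose. Exponential culture (5 × 10^6 cells/mL) exposed 18 h at 28 °C to compound at 20 μM, washed, resuspended in SD, serially diluted 10-fold, incubated overnight. Spotted onto YPD plates; growth scored by dilution reached after 3 days at 28 °C.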

Saccharomyces cerevisiae [10] = assay: Toxicity in Saccharomyces cerevisiae assessed as growth inhibition at first dilution at 20 uM after 3 days; type: organism-based; conditions: in vivo, 72 h; procedure, shortened: as §5
Homo sapiens = species: Homo sapiens; assay: Selectivity index, ratio of IC50 for HSMC to IC50 for human MCF7; procedure, shortened: as §3
HUVEC = assay: Growth inhibition of HUVEC; type: cell-based; conditions: Homo sapiens; procedure, shortened: as §2
HEK293 [11] = assay: Cytotoxicity against HEK293 cells at 10 to 200 nM by MTT assay; type: cell-based; conditions: human, hek293, 0.2 µM; TDE = time-dependent effect; procedure, shortened: as §4
MCF7 [12] = assay: Selectivity index, ratio of IC50 for HUVEC to IC50 for human MCF7 cells; procedure, shortened: as §3
HCT-116 [13] = assay: Antiproliferative activity against human HCT116 cells expressing mismatch repair gene MLH1 complemented with chromosome 3 assessed as cell proliferation at 0.5 uM after 24 hrs by MTT assay relative to control; type: functional; conditions: HCT-116, 24 h, read-out: Activity; procedure, shortened: as §1
U-937 [14] = assay: Cytotoxicity against human U937 cells after 48 hrs by MTT assay; type: functional, cell-based; procedure, shortened: as §4
HeLa [15] = assay: Antiproliferative activity against human HeLa cells assessed as cell proliferation at 0.5 uM after 24 hrs by MTT assay relative to control; type: functional; conditions: read-out: Activity; procedure, shortened: as §1
M14 [16] = assay: Cytotoxicity against human M14 cells assessed as effect on cell morphology at 300 nM after 48 hrs by time-lapse microscopy; type: functional, cell-based
Procedure, shortened: (§6)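 Morphology of HEK and M14 cells followed by time-lapse microscopy in 96-well plates at 37 °C, 5% CO2, with images captured every hour over 48 h.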

A10 = assay: Growth inhibition of rat A10 cells; type: cell-based; procedure, shortened: as §2
HEK293 [17] = assay: Cytotoxicity against HEK293 cells assessed as effect on cell morphology at 300 nM after 48 hrs by time-lapse microscopy; type: cell-based; conditions: human, hek293, 48 h, 0.3 µM; procedure, shortened: as §6
U-937 [18] = assay: Cytotoxicity against human U937 cells at 10 to 200 nM by MTT assay; type: functional, cell-based; conditions: TDE = time-dependent effect; procedure, shortened: as §4
HEK293 [19] = assay: Cytotoxicity against HEK293 cells after 48 hrs by MTT assay; type: cell-based, Homo sapiens; conditions: human, hek293, 48 h; procedure, shortened: as §4
[20] = Inhibition of tubulin polymerization after 20 mins by spectrophotometry
Procedure, shortened: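 Tubulin 10 μM in 0.8 M monosodium glutamate, pH 6.6, preincubated 15 min at 30 °C with varying drug, chilled on ice. GTP added to 0.4 mM, turbidity at 350 nm followed 20 min at 30 °C. Extent of assembly measured; IC50 ± SD.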

MCF7 [21] = assay: Selectivity index, ratio of IC50 for Potorous tridactylus PtK2 cells to IC50 for human MCF7 cells; type: functional; procedure, shortened: as §3
[22] = Growth inhibition of Potorous tridactylus PtK2 cells; type: cell-based; procedure, shortened: as §2

inhibition (Bos taurus): 65%
IC50 (MCF7 [6]): 43 nM
IC50 [20]: 1600 nM
Compound: COc1cc(Sc2c[nH]c3ccc(Br)cc23)cc(OC)c1OC
growth at 1 µM (HeLa [1]): 56%
IC50 [2]: 300 nM
growth at 1 µM (HCT-116 [3]): 60%
Ratio IC50 (MCF7 [4]): 4.9
Activity (M14 [5]): Dose-dependent effect
IC50 (M14 [5]; M14, 48 h): 194 nM
inhibition at 48 h, 0.3 µM [7]: 20%
Activity (M14 [8]): tde
Activity (Saccharomyces cerevisiae [9]): Non-toxic
Activity (Saccharomyces cerevisiae [10]): Toxic
Ratio IC50 (Homo sapiens): 7
IC50 (HUVEC): 400 nM
Activity (HEK293 [11]): tde
Ratio IC50 (MCF7 [12]): 9.3
growth at 0.5 µM (HCT-116 [13]): 60%
Activity (U-937 [14]): Dose-dependent effect
IC50 (U-937 [14]; U-937, 48 h): 100 nM
growth at 0.5 µM (HeLa [15]): 47%
Activity (M14 [16]): Active
IC50 (A10): 210 nM
Activity (HEK293 [17]): Toxic
Activity (U-937 [18]): tde
Activity (HEK293 [19]): Dose-dependent effect
Ratio IC50 (MCF7 [21]): 5.3
IC50 [22]: 230 nM

IC50 [20]: > 40000 nM
Compound: CCOC(=O)c1[nH]c2ccc(OC)cc2c1C(O)c1cc(OC)c(OC)c(OC)c1 (configuration not stated)

inhibition (Bos taurus): 71%
IC50 (MCF7 [6]): 46 nM
IC50 [20]: 2400 nM
Compound: CCOC(=O)c1[nH]c2ccc(OC)cc2c1Sc1cc(OC)c(OC)c(OC)c1

inhibition (Bos taurus): 42%
IC50 (MCF7 [6]): 93 nM
IC50 [20]: 2800 nM
Compound: CCOC(=O)c1[nH]c2ccc(OC)cc2c1Cc1cc(OC)c(OC)c(OC)c1

IC50 [20]: > 40000 nM
Compound: COC(=O)c1[nH]c2ccc(OC)cc2c1S(=O)(=O)c1cc(OC)c(OC)c(OC)c1

IC50 [20]: 24000 nM
Compound: COc1cc(Cc2c[nH]c3ccc(Cl)cc23)cc(OC)c1OC

inhibition (Bos taurus): 53%
IC50 [20]: 2200 nM
Compound: CCOC(=O)c1[nH]c2ccc(Cl)cc2c1Sc1cc(OC)c(OC)c(OC)c1

IC50 [20]: > 40000 nM
Compound: CCOC(=O)c1[nH]c2ccc(Cl)cc2c1C(=O)Cc1cc(OC)c(OC)c(OC)c1

IC50 (MCF7 [6]): > 2500 nM
IC50 [20]: 32000 nM
Compound: CCOC(=O)c1cccn1C(=O)c1cc(OC)c(OC)c(OC)c1

IC50 [20]: > 40000 nM
Compound: CCOC(=O)c1cccn1Cc1cc(OC)c(OC)c(OC)c1

Compound: COC(=O)c1[nH]c2ccc(Cl)cc2c1C(=O)c1cc(OC)c(OC)c(OC)c1
inhibition (Bos taurus): 61%
IC50 (MCF7 [6]): 30 nM
IC50 [20]: 1600 nM

IC50 [20]: > 40000 nM
Compound: COC(=O)c1[nH]c2ccc(OC)cc2c1S(=O)c1cc(OC)c(OC)c(OC)c1 (configuration not stated)

inhibition (Bos taurus): 49%
IC50 (MCF7 [6]): 110 nM
IC50 [20]: 1400 nM
Compound: CCOC(=O)c1[nH]c2ccc(Cl)cc2c1C(=O)c1cc(OC)c(OC)c(OC)c1

inhibition (Bos taurus): 33%
IC50 (MCF7 [6]): 190 nM
IC50 [20]: 4200 nM
Compound: COC(=O)c1[nH]c2ccccc2c1Cc1cc(OC)c(OC)c(OC)c1

inhibition (Bos taurus): 26%
IC50 (MCF7 [6]): 150 nM
IC50 [20]: 3500 nM
Compound: COc1cc(C(=O)c2c[nH]c3ccccc23)cc(OC)c1OC

IC50 [20]: > 40000 nM
Compound: COc1cc(Cn2c(C)c(C)c(C)c2C(=O)OCCOCCO)cc(OC)c1OC

inhibition (Bos taurus): 49%
IC50 (MCF7 [6]): 90 nM
IC50 [20]: 2600 nM
Compound: CCOC(=O)c1[nH]c2ccc(OC)cc2c1C(=O)c1cc(OC)c(OC)c(OC)c1

inhibition (Bos taurus): 61%
IC50 (MCF7 [6]): 22 nM
IC50 [20]: 4100 nM
Compound: COc1ccc2[nH]cc(Sc3cc(OC)c(OC)c(OC)c3)c2c1

IC50 [20]: > 40000 nM
Compound: CCOC(=O)c1c(CC)c(CC)c(C)n1Cc1cc(OC)c(OC)c(OC)c1

inhibition (Bos taurus): 51%
IC50 (MCF7 [6]): 80 nM
IC50 [20]: 2600 nM
Compound: CCOC(=O)c1[nH]c2ccccc2c1C(=O)c1cc(OC)c(OC)c(OC)c1
